Assay outcomes from PubChem.
APJ antag – antagonists of human apelin receptor APJ, primary screen, CHO-K1 cells, beta-arrestin complementation, luminescence | 0.32% of 330,000 active | P35414 | inhibition, % at 20 µM | AID 2521, 2010;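 active = inhibition above about 40% at 20 µM, limit read from the data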;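 also: cells challenged with 10 nM apelin-13 agonist together with compound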
APJ ag – agonists of human apelin receptor APJ, primary screen, CHO-K1 cells, PathHunter beta-arrestin, luminescence | activation, % at 20 µM | 0% DMSO wells, 100% apelin | 0.11% of 330,000 active;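 active = activation more than six SD over the plate average, tested at 20 µM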
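Assay system: CHO-K1 cells stably expressing ProLink-tagged human APJ and arrestin–beta-gal acceptor. Compound dosing: 20 µM single point, 1% DMSO. Times: 16-18 h seeding, 90 min dark compound exposure, 60 min detection. Detection: beta-gal luminescence. Evaluation: APJ–arrestin association signal. Controls: negative DMSO alone, positive Apelin-13 at 10 nM.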
CXCR6 block – CXCR6 receptor inhibitors, primary screen, cell-based, beta-arrestin, luminescence, CHO-K1 PathHunter, 1536-well. 0.36% of 360,000 active. inhibition, % at 20 µM. C-X-C chemokine receptor type 6 (Homo sapiens), O00574. AID 602244, 2012; in the data active = inhibition above about 34%, passing the limit was not always enough;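 also: antagonist mode with CXCL16 agonist at 10 nM final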
Target sequence (O00574 whole entry, looked up): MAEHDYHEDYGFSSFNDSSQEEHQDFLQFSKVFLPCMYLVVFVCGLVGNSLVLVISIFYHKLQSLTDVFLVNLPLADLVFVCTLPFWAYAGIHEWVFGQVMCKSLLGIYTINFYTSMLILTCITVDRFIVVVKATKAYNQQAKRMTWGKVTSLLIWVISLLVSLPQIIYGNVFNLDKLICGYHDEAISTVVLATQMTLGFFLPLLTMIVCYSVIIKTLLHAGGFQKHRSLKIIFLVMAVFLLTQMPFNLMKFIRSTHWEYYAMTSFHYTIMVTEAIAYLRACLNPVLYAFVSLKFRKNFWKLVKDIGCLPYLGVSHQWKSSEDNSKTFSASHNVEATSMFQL
NTR1 agonist – agonists of human NTR1, primary screen, imaging, U2OS cells, beta-arrestin-GFP, high content; Neurotensin receptor type 1 (Homo sapiens), P30989; NTR1-U2OS beta-arrestin-GFP spot imaging, agonist mode; activation, % at 20 µM; 0.17% of 330,000 active; AID 493036, 2011;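 active = activation at or above 40% of the spot to cytoplasm intensity ratio, with at least 20 cells analyzed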
m5-HT2A agonist – mouse Htr2a agonists via beta-arrestin recruitment, primary screen, cell-based, luminescence; 5-hydroxytryptamine receptor 2A (Mus musculus), P35363; CHO-K1 mHTR2A beta-arrestin complementation; percent of 30 µM serotonin response; activation, % at 7.6 µM; 0.66% of 360,000 active; AID 624169, 2012;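 active = activation above a run cutoff, the mean activation of all tested compounds plus 3 SD, cut at about 14% in these data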
CCR6 antagonist – CCR6 receptor antagonists, primary screen, cell-based, CHO-K1, luminescence, beta-arrestin, uHTS. C-C chemokine receptor type 6 (Homo sapiens), P51684. CHO-K1 CCR6 PathHunter beta-arrestin, CCL20-stimulated. inhibition, % at 20 µM. 0.49% of 340,000 active. AID 493098, 2011;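 active = compounds whose inhibition of the agonist-driven luminescence signal at 20 µM reaches about 50%, limit read from the data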;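 also: cells stimulated with CCL20 at 14 nM final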
APJ antag confirm – APJ antagonists blocking beta-arrestin recruitment, confirmation, cell-based, luminescence, single concentration, uHTS hits; shares compounds with APJ antag; antagonist mode; inhibition, % at 20 µM; 66% of 950 active; in the data active = inhibition above about 50%
Of the large screens only hits and unclear results are named; the others gave an inactive call (follow-up assays come after a bar, where shown). A selection: hits, their analogues and other compounds. The true share with any hit is near 1.5%.

CCOC(=O)C1=C(CS(=O)(=O)c2ccc(C)cc2)NC(=O)NC1c1ccc(O)c(OC)c1 (centres undefined)	none
CC([NH2+][O-])C(C)(C)NO (centres undefined)	APJ antag 46.6, CCR6 antagonist 50.5 | APJ antag confirm inactive
NC(=O)c1ccc(S(=O)(=O)N2CCSCC2)cc1	none
Cc1ccc(S(=O)(=O)N/N=C\c2cccnc2)cc1	none
O=C(CCl)c1ccc2[nH]c(=O)oc2c1	APJ antag 83 | APJ antag confirm inactive
Cc1nn(-c2nc3ccccc3[nH]2)c(N)c1-c1ccc(Cl)cc1	APJ antag 46 | APJ antag confirm inactive
COc1ccc(-c2c3c(nc4sc(C(=O)Nc5cc(C)on5)c(N)c24)CCC3)cc1	APJ antag 55 | APJ antag confirm inactive
CCc1ccc2c(COC(=O)C3CC(=O)N(CCc4ccccc4)C3)cc(=O)oc2c1 (centres undefined)	none
CCOC(=O)c1cnc(Nc2nc3ccccc3o2)nc1CSC(=S)N(CC)CC	APJ antag 46 | APJ antag confirm inactive
COc1ccc(/C=N/NS(=O)(=O)c2ccc(F)cc2)cc1CN1CCSCC1	none
Cc1ccc(CN(C)c2ccc(S(=O)(=O)N3CCCC3)cn2)cc1	none
Nc1ccc(-c2c3ccc(=O)cc-3oc3cc(O)ccc23)c(C(=O)O)c1	APJ antag 43 | APJ antag confirm 66
COc1cc(C(=O)NCCN2CCN(C(=O)c3cc(OC)c(OC)c(OC)c3)CC2)cc(OC)c1OC	none
CN1C[C@@H]2[C@@H]3C(=O)N(C)C(=O)[C@@H]3[C@](C)(C1=O)N2C(=O)c1ccc(C(C)(C)C)cc1	none (no result: APJ antag, APJ ag, NTR1 agonist)
CC(C)N1CCc2c(sc(NC(=O)c3cc(-c4cccs4)nc4ccccc34)c2C(N)=O)C1	APJ antag 45.7, CCR6 antagonist 62.4 | APJ antag confirm 65.0
O=C1Nc2ccc(F)cc2C12Nc1ccccc1-c1nnc(SCc3ccccc3Cl)nc1O2 (centres undefined)	APJ antag 53 | APJ antag confirm 75
S=C(N/N=C/c1ccc(Cl)cc1)N1CCOCC1	APJ antag 41, CCR6 antagonist 55 | APJ antag confirm 60
O=[N+]([O-])c1ccc(O)c(/C=N/NC2=NS(=O)(=O)c3ccccc32)c1	none
COc1ccc(NC(=O)/C(Cl)=C(/Cl)S(=O)Cc2ccc(Cl)cc2)cn1 (centres undefined)	APJ antag 83, CXCR6 block 100, CCR6 antagonist 100 | APJ antag confirm 105
O=C(NC1CCCCC1)c1c2c(nc3ccccc13)CCC2	none
COc1ccc(-c2csc(NC(C)=O)n2)cc1OC	none
COc1ccc(NC(=O)C2=NN(c3ccccc3)C(=O)CC2)cn1	none
Cc1ccc(S(=O)(=O)NCC(c2ccccc2)N2CCN(c3ccc(F)cc3)CC2)cc1 (centres undefined)	none
O=S(=O)(NC(=S)c1ccccc1)c1ccccc1	none
COc1cc(C(=O)NC(C)c2cc(C)ccc2C)ccc1OCC(=O)N1CCOCC1 (centres undefined)	none
COc1ccc(-c2coc3c(C(=O)Nc4cccc(NS(C)(=O)=O)c4)cccc23)c(C)c1	none (no result: APJ antag, APJ ag, NTR1 agonist, CCR6 antagonist)
CCC(CO)NC(=O)c1ccc(-c2nn(C)c(=O)c3ccccc23)cc1 (centres undefined)	APJ antag 49.7 | APJ antag confirm inactive
COC(=O)c1ccc(N2CCN(C)CC2)c(NC(=O)c2cccs2)c1	none
CC(C)c1ccc(NC2CCCN(C(=O)c3ccnc(Cl)c3)C2)cc1 (centres undefined)	none
COc1cccc(/C=C2\CC(C)Cc3c2nc2ccccc2c3C(=O)O)c1OC (centres undefined)	APJ antag 48.7 | APJ antag confirm inactive
O=C(NNc1ncc(C(F)(F)F)cc1Cl)c1c(Cl)cccc1Cl	none | APJ antag confirm 64.6
Cc1ccc2cccc(N)c2n1	APJ antag 41 | APJ antag confirm inactive
O=C(O)c1ccc(NS(=O)(=O)c2ccc(C(=O)Nc3ccccc3)cc2)cc1	none
CN(C)c1ccc(N=Nc2nc3ccccc3n2C)cc1	APJ antag 48, CXCR6 block 54, CCR6 antagonist 75 | APJ antag confirm 108
Cc1ccc(C(=O)CNc2cc(C)ccc2C)cc1	APJ antag 43.3, CCR6 antagonist 72.5 | APJ antag confirm 117.6
O=c1c2cc(Br)ccc2[nH]c(=S)n1Cc1ccccn1	APJ antag 59, CXCR6 block 51, CCR6 antagonist 56 | APJ antag confirm 93
O=[N+]([O-])c1ccc(Nc2ccccc2O)c2nonc12	none
COc1ccc(CCNC(=O)CCc2ccccc2)cc1OC	none
COc1ccc(NC(=S)NC(NC(=O)CCl)C(Cl)(Cl)Cl)c([N+](=O)[O-])c1 (centres undefined)	none
C/C(=N\Nc1cc(C)nc(-c2ccccc2O)n1)c1ccccc1	none
CCCCCOC(=O)c1c(N)n(CCOC)c2nc3ccccc3nc12	APJ antag 43.5 | APJ antag confirm inactive
COc1ccc(CCNC(=O)Cc2ccccc2)cc1OC	APJ antag 111.0 | APJ antag confirm inactive
O=C(O)c1ccc(Nc2ccc([N+](=O)[O-])c3nonc23)cc1	APJ antag 42.0, CCR6 antagonist 59.2 | APJ antag confirm 75.6
CCOC(=O)C1=CN(c2cccc(F)c2)C=C(C(=O)OCC)C1c1cc(OC)c(O)c([N+](=O)[O-])c1	APJ antag 44 | APJ antag confirm inactive
CCOC(=O)C1CCCN(C(=O)CCc2nnc(-c3ccc(C(C)=O)s3)o2)C1 (centres undefined)	none
CCOC(=O)C1=C(c2ccccc2)N=c2s/c(=C\c3ccc(O)cc3)c(=O)n2C1c1cccs1 (centres undefined)	APJ antag 42.4, CCR6 antagonist 53.1 | APJ antag confirm 101.5
Cc1ccc(OCC(=O)Nc2ccc3c(c2)OCO3)c(C)c1	APJ antag 66 | APJ antag confirm inactive
CCCCN(C)CCNC(=O)CN1C(=O)CSc2ccc(S(=O)(=O)N3CCCCC3)cc21	APJ antag 49 | APJ antag confirm inactive
CC1=NN(c2ccc(C(=O)OC(C)C)cc2)C(=O)/C1=C\C=C\c1ccco1	APJ antag 57 | APJ antag confirm 51
O=C(COC(=O)c1ccccc1F)c1ccc(-n2nncc2-c2ccco2)cc1	APJ antag 41 | APJ antag confirm inactive
